In ChEMBL document CHEMBL2163319, “Stereoselective synthesis and antiviral activity of methyl-substituted cycloSal-pronucleotides” (J Med Chem, 2012):

Experiments:
[1] = Cytotoxicity against human CEM cells; assay type: cell-based; conditions: CCRF-CEM (CEM) cells
[2] = system: Human immunodeficiency virus 1; assay: Antiviral activity against HIV-1 infected in wild type CEM cells assessed as inhibition of virus-induced cytopathicity after 4 days; assay type: functional, organism-based; conditions: Human immunodeficiency virus 1, CCRF-CEM, 96 h
Procedure, shortened: (§1)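 Wild-type CEM/0 or thymidine kinase-deficient CEM/TK- T-lymphocyte cultures infected with HIV-1 or HIV-2 and exposed to virus and compound together for 4 days. Giant cell formation (virus-induced cytopathicity) scored by microscopy; value is the 50% effective concentration.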

[3] = system: Human immunodeficiency virus 2; assay: Antiviral activity against HIV-2 infected in thymidine kinase deficient CEM cells assessed as inhibition of virus-induced cytopathicity after 4 days; assay type: functional, organism-based; conditions: Human immunodeficiency virus 2, CCRF-CEM, 96 h; procedure, shortened: as §1
[4] = system: Human immunodeficiency virus 2; assay: Antiviral activity against HIV-2 infected in wild type CEM cells assessed as inhibition of virus-induced cytopathicity after 4 days; assay type: functional, organism-based; conditions: Human immunodeficiency virus 2, CCRF-CEM, 96 h; procedure, shortened: as §1
[5] = Hydrolysis half life in human CEM cell extracts at pH 6.9; assay type: ADME, CCRF-CEM
Procedure, shortened: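 CEM cell extracts (pH 6.9) incubated with the triester, added from a 3.0 mM DMSO stock, and sampled at several incubation times. Hydrolysis half-life determined.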

[6] = Hydrolysis half life in 25 mM phosphate buffer at pH 7.3 by reversed HPLC analysis; assay type: physicochemical

SMILES	CC50 [1] [nM]	EC50 [2] [nM]	EC50 [3] [nM]	EC50 [4] [nM]	half-life [5] [h]	half-life [6] [h]
Cc1cccc2c1O[P@@](=O)(OC[C@@H]1C=C[C@H](n3cc(C)c(=O)[nH]c3=O)O1)OC2	179000	480	3200	1100	8.7	9.2
Cc1cccc2c1O[P@](=O)(OC[C@@H]1C=C[C@H](n3cc(C)c(=O)[nH]c3=O)O1)OC2	39000	90	160	170	18	22.1
Cc1cn([C@H]2C=C[C@@H](CO)O2)c(=O)[nH]c1=O [STAVUDINE]	> 250000	780	150000	1300	–	–
